Reference: ChEMBL document CHEMBL1134691, “3-Phenyl-5-acyloxymethyl-2H,5H-furan-2-ones: synthesis and biological activity of a novel group of potential antifungal drugs” (2001)
Converted amounts (≈) assume the structure as drawn.

Assays:
Pichia kudriavzevii [1] = experiment: Inhibition of Candida krusei E28 growth for 24 hours in vitro.; type: functional; conditions: Pichia kudriavzevii, 24 h; read-out: MIC
Outline: (§1)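 NCCLS M27-A broth microdilution in RPMI 1640 with L-glutamine and 0.165 M MOPS, pH 7.0. Isolates kept on Sabouraud dextrose agar. Inoculum 5 × 10^3 cfu/mL final. Compounds were diluted in DMSO (≤2% final) and tested in 2-fold dilutions of 1000–0.24 µmol/L. Incubation at 35 °C, OD540 read at 24 and 48 h. MIC = 80% growth inhibition versus control; assays run twice in duplicate.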

Trichosporon beigelii [2] = experiment: Inhibition of Trichosporon beigelli 1188 for 24 hours in vitro.; type: functional; conditions: Trichosporon beigelii, 24 h; read-out: MIC
Outline: (§2)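 Microdilution following NCCLS M27-A. Medium: RPMI 1640 with L-glutamine, 0.165 M MOPS, pH 7.0. Final inoculum 5 × 10^3 cfu/mL. Compounds dissolved in DMSO, final ≤2%, serially halved from 1000 to 0.24 µmol/L. Incubated at 35 °C and read at 24 and 48 h. MIC defined as 80% inhibition of control growth; run twice in duplicate.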

Candida tropicalis [3] = experiment: Inhibition of Candida tropicalis 156 growth for 24 hours in vitro.; type: functional; conditions: Candida tropicalis, 24 h; read-out: MIC; outline: as §1
Pichia kudriavzevii [4] = experiment: Inhibition of Candida krusei ATCC 6258 growth for 48 hours in vitro.; type: functional; conditions: Pichia kudriavzevii, ATCC 6258, 48 h; read-out: MIC; outline: as §1
Clavispora lusitaniae [5] = experiment: Inhibition of Candida lusitaniae 2446/I growth for 48 hours in vitro.; type: functional; conditions: Clavispora lusitaniae, 48 h; read-out: MIC; outline: as §1
Candida albicans [6] = experiment: Inhibition of Candida albicans ATCC 90028 for 48 hours in vitro.; type: functional; conditions: Candida albicans, ATCC 90028, 48 h; read-out: MIC; outline: as §1
Nakaseomyces glabratus [7] = experiment: Inhibition of Candida glabrata 20/I growth for 48 hours in vitro.; type: functional; conditions: Nakaseomyces glabratus, 48 h; read-out: MIC; outline: as §1
Aspergillus fumigatus [8] = experiment: Inhibition of Aspergillus fumigatus 231 growth for 24 hours in vitro.; type: functional; conditions: Aspergillus fumigatus, 24 h; read-out: MIC
Outline: (§3)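 Filamentous isolates tested by microdilution per NCCLS M27-A in RPMI 1640 plus L-glutamine, buffered with 0.165 M MOPS to pH 7.0. Final inoculum 5 × 10^3 cfu/mL. Compounds in DMSO (final ≤2%), 2-fold series over 1000–0.24 µmol/L. Plates held at 35 °C and read visually after 24 and 48 h. MIC taken as 80% inhibition of control growth; determined twice in duplicate.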

Aspergillus fumigatus [9] = experiment: Inhibition of Aspergillus fumigatus 231 growth for 48 hours in vitro.; type: functional; conditions: Aspergillus fumigatus, 48 h; read-out: MIC; outline: as §3
Pichia kudriavzevii [10] = experiment: Inhibition of Candida krusei E28 growth for 48 hours in vitro.; type: functional; conditions: Pichia kudriavzevii, 48 h; read-out: MIC; outline: as §1
Candida albicans [11] = experiment: Inhibition of Candida albicans ATCC 44859 growth for 24 hours in vitro.; type: functional; conditions: Candida albicans, ATCC 44859, 24 h; read-out: MIC; outline: as §1
Candida tropicalis [12] = experiment: Inhibition of Candida tropicalis 156 growth for 48 hours in vitro.; type: functional; conditions: Candida tropicalis, 48 h; read-out: MIC; outline: as §1
Candida parapsilosis [13] = experiment: Inhibition of Candida parapsilosis ATCC 22019 growth for 48 hours in vitro.; type: functional; conditions: Lodderomyces parapsilosis, ATCC 22019, 48 h; read-out: MIC; outline: as §1
[14] = Inhibition of Trichophyton mentagrophytes 445 growth for 72 hours in vitro.; type: functional, Arthroderma benhamiae; conditions: Trichophyton benhamiae, 72 h; read-out: MIC
Outline: (§4)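 Dermatophyte grown in MOPS-buffered (0.165 M, pH 7.0) RPMI 1640 containing L-glutamine, in an M27-A microdilution format. Inoculum 5 × 10^3 cfu/mL final. Compounds from DMSO stocks (≤2% final), 2-fold dilutions 1000–0.24 µmol/L. Incubated at 35 °C, growth judged visually at 72 and 120 h. MIC endpoint is 80% inhibition relative to control; measured twice in duplicate.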

Candida albicans [15] = experiment: Inhibition of Candida albicans ATCC 44859 growth for 48 hours in vitro.; type: functional; conditions: Candida albicans, ATCC 44859, 48 h; read-out: MIC; outline: as §1
[16] = Inhibition of Trichophyton mentagrophytes 445 growth for 120 hours in vitro.; type: functional, Arthroderma benhamiae; conditions: Trichophyton benhamiae, 120 h; read-out: MIC; outline: as §4
Nakaseomyces glabratus [17] = experiment: Inhibition of Candida glabrata 20/I growth for 24 hours in vitro.; type: functional; conditions: Nakaseomyces glabratus, 24 h; read-out: MIC; outline: as §1
Pichia kudriavzevii [18] = experiment: Inhibition of Candida krusei ATCC 6258 growth for 24 hours in vitro.; type: functional; conditions: Pichia kudriavzevii, ATCC 6258, 24 h; read-out: MIC; outline: as §1
Clavispora lusitaniae [19] = experiment: Inhibition of Candida lusitaniae 2446/I growth for 24 hours in vitro.; type: functional; conditions: Clavispora lusitaniae, 24 h; read-out: MIC; outline: as §1
Lichtheimia corymbifera [20] = experiment: In vitro inhibition of Absidia corymbifera 272 growth for 48 hours.; type: functional; conditions: Lichtheimia corymbifera, 48 h; read-out: MIC; outline: as §3
Trichosporon beigelii [21] = experiment: Inhibition of Trichosporon beigelli 1188 for 48 hours in vitro.; type: functional; conditions: Trichosporon beigelii, 48 h; read-out: MIC; outline: as §2
Candida albicans [22] = experiment: Inhibition of Candida albicans ATCC 90028 for 24 hours in vitro.; type: functional; conditions: Candida albicans, ATCC 90028, 24 h; read-out: MIC; outline: as §1
Lichtheimia corymbifera [23] = experiment: In vitro inhibition of Absidia corymbifera 272 growth for 24 hours.; type: functional; conditions: Lichtheimia corymbifera, 24 h; read-out: MIC; outline: as §3
Candida parapsilosis [24] = experiment: Inhibition of Candida parapsilosis ATCC 22019 growth for 24 hours in vitro.; type: functional; conditions: Lodderomyces parapsilosis, ATCC 22019, 24 h; read-out: MIC; outline: as §1

Row | SMILES | MIC (Pichia kudriavzevii [1]) [µM] | MIC (Trichosporon beigelii [2]) [µM] | MIC (Candida tropicalis [3]) [µM] | MIC (Pichia kudriavzevii [4]) [µM] | MIC (Clavispora lusitaniae [5]) [µM] | MIC (Candida albicans [6]) [µM] | MIC (Nakaseomyces glabratus [7]) [µM] | MIC (Aspergillus fumigatus [8]) [µM] | MIC (Aspergillus fumigatus [9]) [µM] | MIC (Pichia kudriavzevii [10]) [µM] | MIC (Candida albicans [11]) [µM] | MIC (Candida tropicalis [12]) [µM] | MIC (Candida parapsilosis [13]) [µM] | MIC (Candida albicans [15]) [µM] | MIC (Pichia kudriavzevii [18]) [µM] | MIC (Clavispora lusitaniae [19]) [µM] | MIC (Lichtheimia corymbifera [20]) [µM] | MIC (Candida albicans [22]) [µM] | MIC (Lichtheimia corymbifera [23]) [µM] | MIC (Candida parapsilosis [24]) [µM] | also measured
1 | CC(C)(C)C(=O)OCC1C=C(c2ccc(Br)cc2)C(=O)O1 (stereo not drawn) | 7.81 (≈ 2.76 µg/mL) | 7.81 (≈ 2.76 µg/mL) | 7.81 (≈ 2.76 µg/mL) | 7.81 (≈ 2.76 µg/mL) | 7.81 (≈ 2.76 µg/mL) | 7.81 (≈ 2.76 µg/mL) | 1.95 (≈ 0.689 µg/mL) | 0.98 (≈ 0.346 µg/mL) | 3.91 (≈ 1.38 µg/mL) | 7.81 (≈ 2.76 µg/mL) | 0.49 (≈ 0.173 µg/mL) | 7.81 (≈ 2.76 µg/mL) | 15.6 (≈ 5.52 µg/mL) | 1.95 (≈ 0.689 µg/mL) | 3.91 (≈ 1.38 µg/mL) | 3.91 (≈ 1.38 µg/mL) | 15.6 (≈ 5.52 µg/mL) | 1.95 (≈ 0.689 µg/mL) | 7.81 (≈ 2.76 µg/mL) | 3.91 (≈ 1.38 µg/mL) | MIC [14]: 1.95 µM (≈ 0.689 µg/mL); MIC [16]: 3.91 µM (≈ 1.38 µg/mL); MIC (Nakaseomyces glabratus [17]): 1.95 µM (≈ 0.689 µg/mL); MIC (Trichosporon beigelii [21]): 7.81 µM (≈ 2.76 µg/mL)
2 | COc1ccc(C2=CC(COC(=O)c3ccc(Cl)cc3)OC2=O)cc1 (stereo not drawn) | 31.2 (≈ 11.2 µg/mL) | > 125 | 31.2 (≈ 11.2 µg/mL) | 62.5 (≈ 22.4 µg/mL) | 125 (≈ 44.8 µg/mL) | 62.5 (≈ 22.4 µg/mL) | 125 (≈ 44.8 µg/mL) | 31.2 (≈ 11.2 µg/mL) | 125 (≈ 44.8 µg/mL) | 62.5 (≈ 22.4 µg/mL) | 1.95 (≈ 0.7 µg/mL) | 125 (≈ 44.8 µg/mL) | > 125 | 15.6 (≈ 5.61 µg/mL) | 31.2 (≈ 11.2 µg/mL) | 62.5 (≈ 22.4 µg/mL) | 62.5 (≈ 22.4 µg/mL) | 31.2 (≈ 11.2 µg/mL) | 31.2 (≈ 11.2 µg/mL) | 62.5 (≈ 22.4 µg/mL) | MIC [14]: 7.81 µM (≈ 2.8 µg/mL); MIC [16]: 15.6 µM (≈ 5.61 µg/mL); MIC (Nakaseomyces glabratus [17]): 62.5 µM (≈ 22.4 µg/mL); MIC (Trichosporon beigelii [21]): > 125 µM
3 | CC(=O)N1CCN(c2ccc(OCC3COC(Cn4ccnc4)(c4ccc(Cl)cc4Cl)O3)cc2)CC1 (stereo not drawn) [KETOCONAZOLE] | 3.91 (≈ 2.08 µg/mL) |  |  | 1.96 (≈ 1.04 µg/mL) | 0.11 (≈ 0.0585 µg/mL) | < 0.056 |  |  | 15.6 (≈ 8.31 µg/mL) | 3.91 (≈ 2.08 µg/mL) | 0.11 (≈ 0.0585 µg/mL) |  | 0.11 (≈ 0.0585 µg/mL) | 0.11 (≈ 0.0585 µg/mL) | 1.96 (≈ 1.04 µg/mL) | 0.056 (≈ 0.0298 µg/mL) | 31.2 (≈ 16.6 µg/mL) | < 0.056 | 31.2 (≈ 16.6 µg/mL) | 0.11 (≈ 0.0585 µg/mL) | 
